# Activity calls are given as the source filed them. No cut-off for these calls is given here.
# Key:
# [1] = test system: Hepatitis C virus; assay: Antiviral activity against HCV by cell based replicon assay; assay type: functional, organism-based, Hepacivirus hominis
# [2] = Irreversible inhibition of hepatitis C virus NS5B polymerase; set-up: species or system Hepacivirus hominis
# [3] = AUC in rat at 10 mg/kg, po; assay type: ADME, organism-based; set-up: dose 10 mg/kg, route oral; settings: plasma
# Outline: (§1)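 Single-dose pharmacokinetics: rats were dosed at 10 mg/kg, and monkeys and dogs at 3 mg/kg. Oral AUC, clearance, half-life and bioavailability were determined. All doses were given in 0.4% MC vehicle.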
# [4] = test system: Salmonella typhimurium; assay: Mutagenic activity in Salmonella typhimurium by mini-AMES test in absence of S9 fraction; assay type: toxicity, organism-based; settings: salmonella enterica subsp. enterica serovar typhimurium
# [5] = target: T1, Lupus La protein (Homo sapiens, UniProt P05455); assay: Binding affinity to human La antigen by NMR based ALARM assay; assay type: ADME
# T1 sequence (P05455 whole entry): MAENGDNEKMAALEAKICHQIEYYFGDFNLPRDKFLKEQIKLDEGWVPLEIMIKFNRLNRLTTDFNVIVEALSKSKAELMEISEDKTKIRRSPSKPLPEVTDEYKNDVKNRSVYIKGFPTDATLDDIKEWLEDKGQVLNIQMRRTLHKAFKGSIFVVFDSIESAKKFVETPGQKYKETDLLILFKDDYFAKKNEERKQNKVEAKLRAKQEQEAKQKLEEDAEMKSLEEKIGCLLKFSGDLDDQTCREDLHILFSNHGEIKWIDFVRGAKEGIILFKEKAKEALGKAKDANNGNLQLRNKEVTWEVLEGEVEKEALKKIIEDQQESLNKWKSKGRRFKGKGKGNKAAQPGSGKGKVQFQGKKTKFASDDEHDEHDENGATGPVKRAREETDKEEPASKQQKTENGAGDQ
# Outline: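 NMR-based ALARM assay. The compound was incubated with human La antigen, and NMR was used to monitor reaction with the antigen's reactive thiols.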
# [6] = Mutagenic activity in micronuclei assessed as induction of chromosomal damage
# [7] = test system: Salmonella typhimurium; assay: Mutagenic activity in Salmonella typhimurium by mini-AMES test in presence of S9 fraction; assay type: toxicity, organism-based; settings: salmonella enterica subsp. enterica serovar typhimurium
# [8] = test system: Hepacivirus hominis; assay: Binding affinity to hepatitis C virus NS5B polymerase assessed as covalent bonding with cysteine-366 residue by mass spectroscopy analysis
# [9] = Clearance in dog at 3 mg/kg; assay type: ADME, organism-based, Canis lupus familiaris; set-up: dose 3 mg/kg; settings: in vivo; outline: as §1
# [10] = Clearance in rat at 10 mg/kg; assay type: ADME, organism-based; set-up: dose 10 mg/kg; settings: in vivo; outline: as §1
# [11] = test system: Plasma; assay: Metabolic stability in dog plasma up to 3 hrs; assay type: ADME, cell-free, Canis lupus familiaris
# [12] = target: Cytochrome P450 2D6 (Homo sapiens, UniProt P10635); assay: Inhibition of CYP2D6 up to 30 uM; assay type: ADME
# [13] = target: Cytochrome P450 2C9 (Homo sapiens, UniProt P11712); assay: Inhibition of CYP2C9 up to 30 uM; assay type: ADME
# [14] = Half life in dog at 3 mg/kg, iv; assay type: ADME, organism-based, Canis lupus familiaris; set-up: dose 3 mg/kg, route intravenous; settings: in vivo; outline: as §1
# [15] = test system: Plasma; assay: Metabolic stability in monkey plasma up to 3 hrs; assay type: ADME, cell-free, Macaca mulatta; settings: rhesus monkey
# [16] = test system: Plasma; assay: Metabolic stability in human plasma up to 3 hrs; assay type: ADME, cell-free
# [17] = test system: Plasma; assay: Metabolic stability in rat plasma up to 3 hrs; assay type: ADME, cell-free
# [18] = Oral bioavailability in rat at 10 mg/kg; assay type: ADME, organism-based; settings: in vivo; outline: as §1
# [19] = Half life in monkey at 3 mg/kg, iv; assay type: ADME, organism-based, Macaca mulatta; set-up: dose 3 mg/kg, route intravenous; settings: rhesus monkey, in vivo; outline: as §1
# [20] = Induction of cytochrome P450 activity at 10 uM; assay type: ADME
# [21] = AUC in monkey at 3 mg/kg, po; assay type: ADME, organism-based, Macaca mulatta; set-up: dose 3 mg/kg, route oral; settings: rhesus monkey, plasma; outline: as §1
# [22] = Oral bioavailability in dog at 3 mg/kg; assay type: ADME, organism-based, Canis lupus familiaris; settings: in vivo; outline: as §1
# [23] = Oral bioavailability in monkey at 3 mg/kg; assay type: ADME, organism-based, Macaca mulatta; settings: rhesus monkey, in vivo; outline: as §1
# [24] = Clearance in monkey at 3 mg/kg; assay type: ADME, organism-based, Macaca mulatta; set-up: dose 3 mg/kg; settings: rhesus monkey, in vivo; outline: as §1
# [25] = AUC in dog at 3 mg/kg, po; assay type: ADME, organism-based, Canis lupus familiaris; set-up: dose 3 mg/kg, route oral; settings: plasma; outline: as §1
# [26] = target: Cytochrome P450 3A4 (Homo sapiens, UniProt P08684); assay: Inhibition of CYP3A4 up to 30 uM; assay type: ADME
# [27] = Half life in rat at 10 mg/kg, iv; assay type: ADME, organism-based; set-up: dose 10 mg/kg, route intravenous; settings: in vivo; outline: as §1
# [28] = Drug level in rat liver at 10 mg/kg, iv after 6 hrs; assay type: ADME, organism-based; set-up: dose 10 mg/kg, route intravenous; settings: read-out: Drug uptake
# Cytochrome P450 3A4, sequence (P08684 whole entry): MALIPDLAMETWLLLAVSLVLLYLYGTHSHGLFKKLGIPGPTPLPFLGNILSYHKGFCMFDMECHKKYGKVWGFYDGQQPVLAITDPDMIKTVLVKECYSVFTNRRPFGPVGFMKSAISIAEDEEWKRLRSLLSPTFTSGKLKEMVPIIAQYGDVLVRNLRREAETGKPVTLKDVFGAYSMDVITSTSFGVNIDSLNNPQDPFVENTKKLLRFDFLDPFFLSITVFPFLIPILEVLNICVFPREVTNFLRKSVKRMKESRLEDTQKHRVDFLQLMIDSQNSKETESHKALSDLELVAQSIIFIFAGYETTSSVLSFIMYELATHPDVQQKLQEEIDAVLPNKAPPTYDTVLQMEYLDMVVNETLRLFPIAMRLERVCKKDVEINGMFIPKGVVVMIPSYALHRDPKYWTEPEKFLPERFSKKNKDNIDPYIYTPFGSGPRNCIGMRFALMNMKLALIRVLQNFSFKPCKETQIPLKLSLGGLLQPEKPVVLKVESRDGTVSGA
# Cytochrome P450 2C9, sequence (P11712 whole entry): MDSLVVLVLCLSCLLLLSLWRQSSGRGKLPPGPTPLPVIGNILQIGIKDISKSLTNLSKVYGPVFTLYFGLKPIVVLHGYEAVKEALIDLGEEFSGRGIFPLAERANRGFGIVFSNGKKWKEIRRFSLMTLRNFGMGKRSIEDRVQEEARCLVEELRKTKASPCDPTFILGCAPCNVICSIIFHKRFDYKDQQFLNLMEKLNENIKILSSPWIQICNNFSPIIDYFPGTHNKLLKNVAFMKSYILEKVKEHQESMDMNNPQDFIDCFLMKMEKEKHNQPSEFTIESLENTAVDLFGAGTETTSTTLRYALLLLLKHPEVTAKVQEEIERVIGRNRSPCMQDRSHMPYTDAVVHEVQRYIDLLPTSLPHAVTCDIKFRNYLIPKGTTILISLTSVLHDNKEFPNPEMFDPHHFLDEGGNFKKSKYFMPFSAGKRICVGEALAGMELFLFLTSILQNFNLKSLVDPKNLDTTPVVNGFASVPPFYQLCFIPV
# Cytochrome P450 2D6, sequence (P10635 whole entry): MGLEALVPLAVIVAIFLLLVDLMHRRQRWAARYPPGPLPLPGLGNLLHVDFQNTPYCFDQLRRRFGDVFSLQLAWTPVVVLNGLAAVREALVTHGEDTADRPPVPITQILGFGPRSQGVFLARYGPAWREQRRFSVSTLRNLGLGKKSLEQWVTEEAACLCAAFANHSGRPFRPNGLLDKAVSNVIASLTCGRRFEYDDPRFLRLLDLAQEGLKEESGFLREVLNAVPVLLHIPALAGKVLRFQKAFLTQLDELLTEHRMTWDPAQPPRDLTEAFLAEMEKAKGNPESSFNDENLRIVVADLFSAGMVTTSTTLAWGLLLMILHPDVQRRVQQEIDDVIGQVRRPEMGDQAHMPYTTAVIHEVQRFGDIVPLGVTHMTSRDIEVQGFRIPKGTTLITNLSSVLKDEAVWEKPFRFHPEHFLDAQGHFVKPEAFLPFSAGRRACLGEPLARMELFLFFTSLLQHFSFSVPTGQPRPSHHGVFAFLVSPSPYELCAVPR
compound,measurement,setting,value
Cc1ccc2c(c1)c(-c1ccc[nH]c1=O)c(C(=O)NS(=O)(=O)C1CC1)n2Cc1cc(C(N)=O)ccc1F,EC50,[1],140 nM
same,IC50,[2],4 nM
Cc1ccc2c(c1)c(-c1ccc(C)[nH]c1=O)c(C(=O)NS(=O)(=O)C1CC1)n2Cc1cc([N+](=O)[O-])ccc1F,EC50,[1],9 nM
same,IC50,[2],12 nM
Cc1ccc2c(c1)c(-c1ccc[nH]c1=O)c(C(=O)NS(=O)(=O)C1CC1)n2Cc1cc(S(C)(=O)=O)ccc1F,EC50,[1],580 nM
same,IC50,[2],6 nM
Cc1ccc2c(c1)c(-c1ccc[nH]c1=O)c(C(=O)NS(=O)(=O)C1CC1)n2Cc1cc(C#N)ccc1F,EC50,[1],220 nM
same,IC50,[2],9 nM
Cc1ccc2c(c1)c(-c1ccc[nH]c1=O)c(C(=O)NS(=O)(=O)C(C)C)n2Cc1cc([N+](=O)[O-])ccc1F,EC50,[1],3 nM
same,IC50,[2],4 nM
Cc1ccc2c(c1)c(-c1ccc[nH]c1=O)c(C(=O)NS(=O)(=O)C1CC1)n2Cc1cc([N+](=O)[O-])ccc1Cl,EC50,[1],16 nM
same,IC50,[2],7 nM
Cc1ccc2c(c1)c(-c1ccc[nH]c1=O)c(C(=O)NS(=O)(=O)C1CC1)n2Cc1cc([S+]([O-])C(F)(F)F)ccc1Cl (centres undefined),EC50,[1],3400 nM
same,IC50,[2],14 nM
O=C(NS(=O)(=O)C1CC1)c1c(-c2ccc[nH]c2=O)c2cc(C(F)(F)F)ccc2n1Cc1cc([N+](=O)[O-])ccc1F,EC50,[1],2 nM
same,IC50,[2],4 nM
Cc1ccc2c(c1)c(-c1ccc(C)[nH]c1=O)c(C(=O)O)n2Cc1cc([N+](=O)[O-])ccc1F,EC50,[1],30 nM
same,IC50,[2],13 nM
Cc1cc2c(-c3ccc[nH]c3=O)c(C(=O)NS(=O)(=O)C3CC3)n(Cc3cc([N+](=O)[O-])ccc3F)c2cc1F,EC50,[1],4 nM
same,AUC,[3],0.35 µM·h
same,IC50,[2],7 nM
Cc1ccc2c(c1)c(-c1ccc[nH]c1=O)c(C(=O)NS(=O)(=O)C1CC1)n2Cc1ccccc1F,EC50,[1],50 nM
same,IC50,[2],5 nM
Cc1ccc2c(c1)c(-c1ccc[nH]c1=O)c(C(=O)NS(=O)(=O)C1CC1)n2Cc1cc(S(N)(=O)=O)ccc1F,EC50,[1],550 nM
same,IC50,[2],5 nM
Nc1cc(Cn2c(C(=O)O)c(-c3ccc[nH]c3=O)c3cc(Cl)ccc32)ccn1,IC50,[2],53 nM
Cc1ccc2c(c1)c(-c1ccc[nH]c1=O)c(C(=O)NS(=O)(=O)N(C)C)n2Cc1cc([N+](=O)[O-])ccc1F,EC50,[1],0.5 nM
same,IC50,[2],5 nM
Cc1ccc2c(c1)c(-c1ccc[nH]c1=O)c(C(=O)NS(=O)(=O)C1CC1)n2Cc1c(F)c(F)cc(S(C)(=O)=O)c1F,EC50,[1],270 nM
same,IC50,[2],14 nM
O=C(NS(=O)(=O)C1CC1)c1c(-c2ccc[nH]c2=O)c2cc(F)ccc2n1Cc1cc([N+](=O)[O-])ccc1F,EC50,[1],6 nM
same,IC50,[2],5 nM
Cc1ccc2c(c1)c(-c1ccc[nH]c1=O)c(C(=O)N[S+]([O-])C(C)C)n2Cc1cc([N+](=O)[O-])ccc1F (centres undefined),EC50,[1],2 nM
same,IC50,[2],7 nM
O=C(NS(=O)(=O)C1CC1)c1c(-c2ccc[nH]c2=O)c2ccccc2n1Cc1cc([N+](=O)[O-])ccc1F,EC50,[1],6 nM
same,IC50,[2],4 nM
CCc1ccc2c(c1)c(-c1ccc[nH]c1=O)c(C(=O)NS(=O)(=O)C1CC1)n2Cc1cc(S(C)(=O)=O)c(Cl)cc1F,EC50,[1],60 nM
same,IC50,[2],2 nM
CCc1ccc2c(c1)c(-c1ccc[nH]c1=O)c(C(=O)NS(=O)(=O)C1CC1)n2Cc1cc([N+](=O)[O-])ccc1F,Activity,[4],Non-toxic
same,EC50,[1],1 nM
same,Activity,[5],Not Active
same,AUC,[3],0.17 µM·h
same,IC50,[2],4 nM
same,Activity,[6],Non-toxic
same,Activity,[7],Non-toxic
Cc1ccc2c(c1)c(-c1ccc[nH]c1=O)c(C(=O)NS(=O)(=O)C1CC1)n2Cc1cc(S(=O)(=O)C(F)(F)F)ccc1Cl,EC50,[1],900 nM
same,IC50,[2],46 nM
Cc1ccc2c(c1)c(-c1ccc[nH]c1=O)c(C(=O)NS(=O)(=O)C1CC1)n2Cc1cc(F)ccc1F,IC50,[2],6 nM
Cc1ccc2c(c1)c(-c1ccc[nH]c1=O)c(C(=O)NS(=O)(=O)C1CC1)n2Cc1cc([N+](=O)[O-])ccc1F,EC50,[1],1 nM
same,AUC,[3],0.01 µM·h
same,IC50,[2],6 nM
Cc1ccc2c(c1)c(-c1ccc[nH]c1=O)c(C(=O)NS(=O)(=O)C1CC1)n2Cc1cc(S(C)(=O)=O)cc(C#N)c1F,EC50,[1],5 nM
same,IC50,[2],3 nM
Cc1ccc2c(c1)c(-c1ccc[nH]c1=O)c(C(=O)NS(=O)(=O)C1CC1)n2Cc1ccnc(N)c1,EC50,[1],500 nM
same,IC50,[2],6 nM
Cc1ccc2c(c1)c(-c1ccc[nH]c1=O)c(C(=O)NS(C)(=O)=O)n2Cc1cc([N+](=O)[O-])ccc1F,EC50,[1],1 nM
same,AUC,[3],0.19 µM·h
same,IC50,[2],6 nM
same,Activity,[8],Active
Cc1ccc2c(c1)c(-c1ccc[nH]c1=O)c(C(=O)O)n2Cc1cc([N+](=O)[O-])ccc1F,EC50,[1],1 nM
same,AUC,[3],0.14 µM·h
same,IC50,[2],3 nM
Cc1ccc2c(c1)c(-c1ccc(C)[nH]c1=O)c(C(=O)NS(C)(=O)=O)n2Cc1cc([N+](=O)[O-])ccc1F,EC50,[1],8 nM
same,IC50,[2],6 nM
O=C(NS(=O)(=O)C1CC1)c1c(-c2ccc[nH]c2=O)c2cc(Cl)ccc2n1Cc1cc([N+](=O)[O-])ccc1F,EC50,[1],5 nM
same,AUC,[3],0.3 µM·h
same,IC50,[2],6 nM
CCc1ccc2c(c1)c(-c1ccc[nH]c1=O)c(C(=O)NS(=O)(=O)C1CC1)n2Cc1cc(S(C)(=O)=O)c(C#N)cc1F,EC50,[1],3 nM
same,IC50,[2],3 nM
CC(C)(C)c1ccc2c(c1)c(-c1ccc[nH]c1=O)c(C(=O)NS(=O)(=O)C1CC1)n2Cc1cc([N+](=O)[O-])ccc1F,EC50,[1],10 nM
same,IC50,[2],6 nM
CCc1ccc2c(c1)c(-c1ccc[nH]c1=O)c(C(=O)NS(=O)(=O)C1CC1)n2Cc1cc(S(N)(=O)=O)c(Cl)cc1Cl,EC50,[1],1400 nM
same,IC50,[2],6 nM
Cc1ccc2c(c1)c(-c1ccc[nH]c1=O)c(C(=O)NS(=O)(=O)C1CC1)n2Cc1cccc(C)c1F,EC50,[1],380 nM
same,IC50,[2],4 nM
CCc1ccc2c(c1)c(-c1ccc[nH]c1=O)c(C(=O)O)n2Cc1cc([N+](=O)[O-])ccc1F,clearance,[9],10 mL/min/kg
same,clearance,[10],8 mL/min/kg
same,Stability,[11],Stable
same,Activity,[4],Non-toxic
same,EC50,[1],1 nM
same,Activity,[5],Not Active
same,AUC,[3],18 µM·h
same,inhibition (INH),[12],Not Active
same,inhibition (INH),[13],Not Active
same,half-life,[14],1.2 h
same,IC50,[2],5 nM
same,Activity,[6],Non-toxic
same,Stability,[15],Stable
same,Stability,[16],Stable
same,Activity,[7],Non-toxic
same,Stability,[17],Stable
same,bioavailability,[18],37%
same,half-life,[19],1.3 h
same,Activity,[20],Not Active
same,AUC,[21],3.4 µM·h
same,bioavailability,[22],95%
same,bioavailability,[23],30%
same,clearance,[24],10 mL/min/kg
same,AUC,[25],11 µM·h
same,inhibition (INH),[26],Not Active
same,half-life,[27],8.2 h
same,concentration at 6 h,[28],460 nM
Cc1ccc2c(c1)c(-c1ccc[nH]c1=O)c(C(=O)NS(=O)(=O)C1CC1)n2Cc1c(F)c(F)cc(C(N)=O)c1F,EC50,[1],3300 nM
same,IC50,[2],14 nM
